Compounds with a hit are over-represented: about 5.1% of the library has one in this group of screens.
APP 5'UTR act – APP 5'UTR luciferase reporter activation; SH-SY5Y APP 5'UTR luciferase reporter, luminescence; zero percent = DMSO vehicle wells; activation, % at 2 µM; 190,000 tested, 1% active; AID 1276;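 active = activation above a set limit, based on mean plus 3 SD of controls, cut at about 140% in these data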
STAT3 inh – STAT3 signaling inhibition; U3A cells, IL-6 STAT3-luciferase reporter, luminescence; host cell line lacks STAT1; 190,000 tested, 0.89% active; inhibition, % at 5.5 µM;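 active = inhibition above the mean inhibition across all screened compounds plus 3 SD, cut at about 44% in these data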
STAT1 inh – reduces IFN-gamma driven STAT1 reporter signal. AID 920. 200,000 tested, 0.35% active. NIH 3T3 STAT1-luciferase reporter, luminescence. inhibition, % at 5.5 µM;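 active = inhibition above a set limit, the mean inhibition across all tested compounds plus 3 SD, cut at about 34% in these data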
STAT3 act – STAT3 signaling activation | U3A cells, IL-6 STAT3-luciferase reporter, luminescence; 100% = signal with IL-6 EC80 alone | activation (% of control), % at 5.6 µM | 190,000 tested, 0.91% active | AID 871;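 active = activation above the screen-wide mean of compound activation plus 3 SD, cut at about 130% in these data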
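System – human U3A cells carrying STAT3-luciferase construct · Probe or stimulus – Interleukin-6, 33 ng/mL · Schedule – compound 1 h, then IL-6 6 h at 37 °C · Signal – luminescence from STAT3-driven luciferase reporter · Evaluation – percent of IL-6-only median luminescence · Benchmarks – IL-6-only high control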
NF-kB neuron act – NF-kB expression increase, human neuronal cells. NF-kB reporter expression; hits give high values. fold change at 12.5 µM. 190,000 tested, 1.6% active; in the data active = fold change above about 3.3
STAT1 activator – increases IFN-gamma driven STAT1 reporter signal; activation (% of control), % at 5.5 µM; AID 932; NIH 3T3 STAT1-luciferase reporter, luminescence; 100% = IFN-gamma alone, no compound; 200,000 tested, 2.6% active;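 active = activation above the screen-wide mean activation plus 3 SD, cut at about 130% in these data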
Numbers stand for hits; n = inactive; x = no result shown.

SMILES | APP 5'UTR act | STAT3 inh | STAT1 inh | STAT3 act | NF-kB neuron act | STAT1 activator
O=Cc1c(-c2ccc(F)cc2)nc2ccccn12 | n | n | n | n | n | n
CCOc1cc(C2NN=C(c3ccccc3)S2)ccc1OCc1ccccc1Cl (stereo not given) | n | n | n | n | 3.7 | 136
Cc1cc(C)n2cc(CSc3ncn[nH]3)nc2n1 | n | n | n | n | n | n
OC(COCc1cccs1)CN1CCN(c2cccc(C(F)(F)F)c2)CC1 (stereo not given) | n | n | n | n | n | n
CC(C)(C)c1ccc(NC(=O)Nc2ccc(OCC(=O)N3CCOCC3)cc2)cc1 | n | n | n | n | 5.32 | 134.0
O=C(N/N=C/c1ccc2c(c1)OCO2)c1ccc(COc2cccc3cccnc23)cc1 | n | n | n | n | n | n
Cn1c(=O)c2c(nc(SCC(=O)N(C3CCCCC3)C3CCCCC3)n2C)n(C)c1=O | n | n | n | n | x | n
O=C(NCc1ccncc1)c1ccc(Oc2ccccc2)cc1 | n | n | n | n | n | n
CCC1=NN(C(=O)CCc2ccc3c(c2)OCO3)C(O)(C(F)(F)F)C1 (stereo not given) | n | n | n | n | n | n
CCOC(=O)C1(Cc2cccc(OC)c2)CCN(Cc2cnc(C)s2)CC1 | n | n | n | n | n | n
CC(C)=CC(=O)Nc1ccc(Cl)cc1 | 184 | n | n | n | 3.3 | 132
COC(=O)C(C)Sc1ncnc2c1nnn2-c1ccc(F)cc1 (stereo not given) | n | n | n | n | n | 137
Cc1ccc(OCCn2c(=O)n(C)c3ccccc32)cc1 | n | n | n | n | n | 150
Cc1nc(Nc2nc3ccccc3o2)nc(C)c1C | 143.0 | n | n | n | n | n
CCCCCCn1c(SCCCC)nc2c1c(=O)[nH]c(=O)n2C | n | n | n | n | n | n
CCc1ccc(NC(=O)c2cc(-c3ccco3)on2)cc1 | n | n | n | n | n | 130
O=C(Nc1cccc(F)c1)c1cccc(S(=O)(=O)N2CCOCC2)c1 | n | n | n | n | n | n
Cc1cc(N2CCCCC2)n2ncc(-c3ccc(Cl)cc3)c2n1 | n | n | n | n | n | 139
NC(=O)c1ccc(NC(=O)c2ccc3c(c2)OCO3)cc1 | n | n | n | n | n | 139
O=C(NC1CCCCC1)c1cc(-c2ccco2)on1 | n | n | n | n | n | 130
CC1CCCN(c2ccc(C(=O)NCc3ccccc3)cn2)C1 (stereo not given) | n | n | n | n | n | 137
COC(=O)c1ccc(OCC(=O)c2ccccc2)cc1 | n | n | n | n | 4.14 | 138.9
CC(=O)c1cnc(Nc2cccc(C)c2)s1 | n | n | n | n | n | 134
C/C(=N\Nc1nccnc1Cl)c1ccc(F)cc1 | n | n | n | n | n | 134
Cn1c(CC(=O)Nc2ccccc2C(F)(F)F)c(Sc2ccccc2)c2ccccc21 | n | n | n | n | n | n
SMILES | APP 5'UTR act | STAT3 inh | STAT1 inh | STAT3 act | NF-kB neuron act | STAT1 activator
Cc1ccc(CNc2nc3ccccc3s2)s1 | 182 | 75 | 51 | n | 4.2 | n
c1cncc(-c2nc(NCc3ccco3)c3ccccc3n2)c1 | n | n | n | n | n | n
COc1ccc2c(c1OC)C(=O)N1c3ccccc3COC21 (stereo not given) | n | n | n | n | 4.4 | 147.7
Cc1cccc(-c2cc3nc4c(c(NCc5ccco5)n3n2)CCCC4)c1 | n | n | n | n | n | 135.3
COc1cc(CNC(=O)C2CCCN2S(=O)(=O)c2ccccc2)cc(OC)c1OC (stereo not given) | n | n | n | n | n | n
C(=C\c1ccccc1)/C=N/Nc1nc2ccccc2[nH]1 | 137 | n | n | n | 4.5 | 148
NS(=O)(=O)c1cccc(NC(=O)c2cc3ccccc3o2)c1 | n | n | n | n | n | n
COc1ccccc1-n1cnc2sc(-c3ccccc3)cc2c1=O | n | n | n | n | n | n
COc1ccc(-c2nnnn2-c2ccc(F)cc2F)cc1 | n | n | n | n | 3.9 | n
COC(=O)Cc1ccc(NC(=S)Nc2ccccn2)cc1 | n | n | n | n | n | n
CCN1C=CC(=C2C(=O)c3ccccc3C2=O)C=C1 | n | 109 | 88 | n | n | n
COCCNc1ncnc2c1cnn2-c1ccc(Cl)cc1 | 197 | n | n | n | 7.4 | 156
CCCCCCCOc1ccc(OC(=O)c2cccnc2)cc1 | n | n | n | n | 11 | n
O=C1C(c2ccncc2)=C(O)c2ccccc21 | 160 | n | n | n | 3.5 | n
CC(=O)NN1C(=O)/C(=C/c2ccc(C(C)C)cc2)SC1=S | n | n | n | n | n | n
CCN(CC)C(=O)c1cc2c(=O)n3ccccc3nc2s1 | n | n | n | 134.2 | n | n
CC(C)(O)C#Cc1ccc(C(=O)NC2CCCCC2)s1 | n | n | n | n | n | n
N#Cc1ccccc1NC(=O)CNc1ccccc1N1CCCCC1 | n | n | n | 135 | n | n
O=C(NCC1CCCO1)c1cc2ccccc2oc1=O (stereo not given) | n | n | n | n | n | n
CCOC(=O)C(C)n1nc(/C=C/c2ccc(OC)cc2)ccc1=O (stereo not given) | n | n | n | n | n | n
N=C1C(c2nc3ccccc3s2)=C(O)CN1Cc1ccccc1 | n | n | n | n | n | 131
COc1cccc(N/C=C/c2onc(C)c2[N+](=O)[O-])c1 | 145.5 | n | n | n | n | 143.7
COc1ccc(-c2nc3c(-c4ccccc4)cnn3cc2C)cc1F | n | n | n | n | n | n
Cn1nc(-c2ccc(Cl)cc2)c2cc(C(=O)N3CCN(c4ccccn4)CC3)sc21 | n | n | n | n | n | n
CCCc1ccc(OCc2ccc(C(=O)Nc3cccc(C)n3)o2)c(OC)c1 | n | n | n | n | n | 138.1
SMILES | APP 5'UTR act | STAT3 inh | STAT1 inh | STAT3 act | NF-kB neuron act | STAT1 activator
CCC(C)(C)c1ccc2c(c1)C(=O)c1ccccc1C2=O | 181.9 | n | n | n | n | n
COc1ccc2c(c1)CCc1c(C(=O)NC3CCCCC3)noc1-2 | 145 | n | n | n | n | 129
Cc1cccc(N2CCN(C(=O)N3CCOCC3)CC2)c1C | n | n | n | n | n | n
CCCCn1c(=O)c(CCC(=O)OC(C)C(=O)Nc2cccc(Cl)c2Cl)nc2ccccc21 (stereo not given) | n | n | n | n | n | n
CN(C)c1ccc(CC(=O)c2nc3ccccc3s2)cc1 | n | n | n | n | n | 134
O=[N+]([O-])c1cccc(-c2nnc(-c3ccc4c(c3)OCO4)o2)c1 | n | n | n | n | n | 141
CC(=O)c1cccc(NC(=O)Nc2ccc(C(=O)N3CCCC3)cc2)c1 | n | n | n | n | n | n
Cn1nnnc1SCc1ccc(C(=O)Nc2ccccc2F)cc1 | n | n | n | n | n | n
Cc1ccc(N2C(=O)[C@@H]3C(C(=O)CCN4C(=O)c5ccccc5C4=O)=NN[C@@H]3C2=O)cc1 | n | n | n | n | n | n
CC(=O)Nc1ccc2nc(NC(=O)COc3ccccc3C)sc2c1 | n | n | n | n | n | n
Cc1ccc(C)c(S(=O)(=O)NC(C)C(=O)Nc2ccc(-c3nc4ccccc4s3)cc2)c1 (stereo not given) | n | n | n | n | n | 131
